For four molecules, IC50 results are on record in BindingDB's records for doi:10.1021/jm990396t (Glaxo Wellcome Research and Development, 2000).

The target of this assay is Kynurenine 3-monooxygenase (Rattus norvegicus, UniProt O88867). Nature of the assay: Inhibition of Kynurenine-3-hydroxylase enzyme isolated from the rat liver. Put shortly: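 Enzyme source: P2 mitochondrial pellet from rat liver, resuspended in 0.32 M sucrose. Activity measured as ³HOH release from 3-[³H]-L-kynurenine at its K_m concentration, 37 °C, under conditions linear with time and enzyme protein. Five inhibitor concentrations tested. IC50 taken as the mean of at least 2 experiments run in duplicate, with variation <20%.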
Chain of Kynurenine 3-monooxygenase (O88867 whole entry): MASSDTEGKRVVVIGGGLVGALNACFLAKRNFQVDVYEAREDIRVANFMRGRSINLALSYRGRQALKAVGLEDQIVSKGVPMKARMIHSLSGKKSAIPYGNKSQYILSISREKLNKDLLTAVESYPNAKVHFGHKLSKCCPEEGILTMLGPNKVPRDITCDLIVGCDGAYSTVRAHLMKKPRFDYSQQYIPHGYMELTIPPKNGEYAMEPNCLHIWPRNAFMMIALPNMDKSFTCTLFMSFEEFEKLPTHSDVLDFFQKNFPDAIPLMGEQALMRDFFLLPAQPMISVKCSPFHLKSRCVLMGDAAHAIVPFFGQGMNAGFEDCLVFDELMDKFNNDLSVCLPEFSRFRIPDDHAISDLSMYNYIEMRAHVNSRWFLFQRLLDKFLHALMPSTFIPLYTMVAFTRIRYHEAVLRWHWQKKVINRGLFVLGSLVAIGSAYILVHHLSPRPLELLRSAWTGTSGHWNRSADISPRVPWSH

`COC(=O)C(=O)CC(=O)c1ccc(Cl)c(Cl)c1` [4-(3,4-Dichloro-phenyl)-2-hydroxy-4-oxo-but-2-enoic acid methyl ester] came in with an IC50 of 1900 nM.
For the molecule `COC(=O)C(=O)CC(=O)c1cccc(Cl)c1` [4-(3-Chloro-phenyl)-2-hydroxy-4-oxo-but-2-enoic acid methyl ester], the IC50 worked out at 1900 nM.
With `COC(=O)C(=O)CC(=O)c1ccc(Br)cc1` [4-(4-Bromo-phenyl)-2-hydroxy-4-oxo-but-2-enoic acid methyl ester] the figure was 1900 nM; with `O=C(O)C(=O)CC(=O)c1cccc(Br)c1` [(Z)-4-(3-Bromo-phenyl)-2-hydroxy-4-oxo-but-2-enoic acid], 1700 nM.
